Assays:
MT2 [1] = test: Cytotoxicity against mock-infected human MT2 cells after 5 days by MTT assay; type: cell-based; conditions: mt2, 120 h
How it was run: (§1)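 Infected (Y181C, MOI 0.1) or mock-infected MT-2 cells at 1×10^5 cells/mL exposed 5 days to graded compound concentrations in RPMI 1640/10% dFBS/kanamycin, triplicate. Viability by MTT (5 h), acidified isopropanol lysis, absorbance 595 nm. CC50 read from triplicate-mean dose-response curves as concentration reducing viable cells by 50%.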

[2] = Therapeutic index, ratio of CC50 for human MT2 cells to EC50 for HIV1 3B; type: cell-based; conditions: read-out: Ratio CC50/EC50
How it was run: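 MT-2 cells at 1×10^5 cells/mL, HIV-III_B or mock infection at MOI 0.1, 5 days with graded compound, triplicate; MTT read-out at 595 nm. Index computed as CC50 (mock-infected cells) over EC50 (viral replication), both from dose-response curves.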

[3] = biological target: Human immunodeficiency virus type 1 reverse transcriptase (Human immunodeficiency virus 1, UniProt Q72547); test: Inhibition of HIV1 3B reverse transcriptase
How it was run: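 Steady-state single-nucleotide incorporation: 6 nM RT (active-site titrated) pre-incubated at least 15 min with 1 μM 5'-radiolabeled primer/template, then at least 15 min on ice with inhibitor (DMSO under 2%, DMSO-only control). Started with 5 μM dTTP and 10 mM MgCl2 (final), 15 min at 37 °C, EDTA quench. Products resolved on 20% denaturing PAGE; hyperbolic fit gives IC50.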

[4] = system: Human immunodeficiency virus 1; test: Antiviral activity against nevirapine-resistant HIV1 with reverse transcriptase Y181C mutation in human MT2 cells assessed as inhibition of viral replication after 5 days by MTT assay; type: functional, organism-based; conditions: Human immunodeficiency virus 1, MT2, 120 h
How it was run: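 MT-2 cells at 1×10^5 cells/mL infected at MOI 0.1 (wild-type HIV-III_B or Y181C mutant), cultured 5 days in RPMI 1640 with 10% dFBS and kanamycin across a range of compound concentrations, triplicate wells. MTT added for 5 h, cells lysed with acidified isopropanol, A595 read. EC50 taken from dose-response curves of triplicate means as concentration inhibiting viral replication by 50%.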

MT2 [5] = test: Cytotoxicity against HIV1 Y181C mutant infected human MT2 cells after 5 days by MTT assay; type: cell-based; conditions: mt2, 120 h; how it was run: as §1
[6] = Therapeutic index, ratio of CC50 for HIV1 Y181C mutant infected human MT2 cells to EC50 for HIV1 with reverse transcriptase Y181C mutation; type: cell-based; conditions: read-out: Ratio CC50/EC50
How it was run: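 MT-2 cells (1×10^5 cells/mL), infected with Y181C mutant HIV-1 at MOI 0.1 or mock-infected, were cultured 5 days in RPMI 1640 with 10% dFBS and kanamycin at varying compound concentrations, in triplicate. MTT was added for 5 h, cells were lysed with acidified isopropanol, and A595 was read. EC50 (50% inhibition of viral replication) and CC50 (50% loss of viable cells) came from averaged dose-response curves.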

[7] = system: Human immunodeficiency virus 1; test: Antiviral activity against wild-type HIV1 3B infected in human MT2 cells assessed as inhibition of viral replication after 5 days by MTT assay; conditions: Human immunodeficiency virus 1, 3B, MT2, 120 h

SMILES	CC50 (MT2 [1]) [nM]	selectivity ratio [2]	IC50 [3] [nM]	EC50 [4] [nM]	CC50 (MT2 [5]) [nM]	selectivity ratio [6]	EC50 [7] [nM]
COc1ccc(OC)c(CCNC(=S)Nc2ccc(Br)cn2)c1	1000	21	28	1200	18000	15	48
C#CCCOc1ccc(OC)cc1CCNC(=S)Nc1ccc(Br)cn1	1000	38	3.8	< 200	4000	> 20	26
COC(=O)COc1ccc(OC)cc1CCNC(=S)Nc1ccc(Br)cn1	48000	4	100				12000
C=CCOc1ccc(OC)cc1CCNC(=S)Nc1ccc(Br)cn1	11000	55					200
COc1ccc(OCc2ccccc2)c(CCNC(=S)Nc2ccc(Br)cn2)c1	4000	18					220
COc1ccc(OCCO)c(CCNC(=S)Nc2ccc(Br)cn2)c1	1000	83	19				12
COc1ccc(OCCCO)c(CCNC(=S)Nc2ccc(Br)cn2)c1	8500	94	24				98
C#CCOCCOCCOc1ccc(OC)cc1CCNC(=S)Nc1ccc(Br)cn1	6800	17					390
COc1ccc(OCCCC#N)c(CCNC(=S)Nc2ccc(Br)cn2)c1	3800	76					50
C#CCCCOc1ccc(OC)cc1CCNC(=S)Nc1ccc(Br)cn1	10000	40	27				250
CC#CCOc1ccc(OC)cc1CCNC(=S)Nc1ccc(Br)cn1	20000	74					270
COc1ccc(OCC#N)c(CCNC(=S)Nc2ccc(Br)cn2)c1	5500	46					120
C#CCOCCOc1ccc(OC)cc1CCNC(=S)Nc1ccc(Br)cn1	9500		41				95
CCCOc1ccc(OC)cc1CCNC(=S)Nc1ccc(Br)cn1	100	1					95
C#CCOc1ccc(OC)cc1CCNC(=S)Nc1ccc(Br)cn1	100	2					52
COc1ccc(OCCOCc2ccccc2)c(CCNC(=S)Nc2ccc(Br)cn2)c1	5800	3					2000

Source: ChEMBL document CHEMBL1152198, “C-2-aryl O-substituted HI-236 derivatives as non-nucleoside HIV-1 reverse-transcriptase inhibitors” (Bioorg Med Chem, 2008)
